# Diaphorase act: compounds boosting diaphorase resazurin reduction – biochemical, uHTS, resorufin fluorescence, counter-screen for diaphorase-coupled primary assays, primary screen; AID 1229, 2008; Diaphorase/resazurin coupled assay, 16 min; active compounds read high; 1 = vehicle wells, 0 = NADH-free wells; actives 0.005% (n = 190,000); activation factor at 20 µM;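 active means diaphorase activity raised at least twofold by the compound at 20 µM; inactive means activation factor below 2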
#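 Material: Clostridium kluyveri diaphorase, purified enzyme; Quantity: enzyme 0.07 U/mL final; Medium: HEPES pH 7.4 buffer with MgCl2 and Tween 20; Dosing: single compound dose of 20 µM, 1% DMSO final; Schedule: 16 min reaction at room temperature; Measured by: red resorufin fluorescence at 544/590 nm excitation/emission.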
# WT yeast gro inh: growth inhibition of WT strain, primary screen, mitochondrial fusion inhibitor project, WT and mutant strains, chemical genetic. mitochondrial fusion phenotypic screen. inhibition, % at 10 µM. actives 2.1% (n = 190,000). AID 1362, 2008; in the data active means inhibition above about 58%; tested in S. cerevisiae
# Lmaj promast: Leishmania major promastigote growth inhibition, primary screen | Leishmania major promastigotes, resazurin fluorescence viability | inhibition, % at 10 µM | actives 9% (n = 200,000) | AID 1063, 2008; in the data active means inhibition above about 50%;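 further: promastigotes grown with compound for 44 hours at 28 °C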
# PMI act satM6P: human PMI activators, high substrate, primary screen, biochemical, fluorescence intensity, near-saturating mannose 6-phosphate; Mannose-6-phosphate isomerase (Homo sapiens), P34949; coupled PMI enzyme assay, resazurin fluorescence, 20 min; active compounds read high; 1 = untreated enzyme, 0 = substrate-free blank; activation factor at 20 µM; actives 0.34% (n = 190,000);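 active means activation factor of 2 or more at 20 µM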
# Target sequence (P34949 whole entry, looked up): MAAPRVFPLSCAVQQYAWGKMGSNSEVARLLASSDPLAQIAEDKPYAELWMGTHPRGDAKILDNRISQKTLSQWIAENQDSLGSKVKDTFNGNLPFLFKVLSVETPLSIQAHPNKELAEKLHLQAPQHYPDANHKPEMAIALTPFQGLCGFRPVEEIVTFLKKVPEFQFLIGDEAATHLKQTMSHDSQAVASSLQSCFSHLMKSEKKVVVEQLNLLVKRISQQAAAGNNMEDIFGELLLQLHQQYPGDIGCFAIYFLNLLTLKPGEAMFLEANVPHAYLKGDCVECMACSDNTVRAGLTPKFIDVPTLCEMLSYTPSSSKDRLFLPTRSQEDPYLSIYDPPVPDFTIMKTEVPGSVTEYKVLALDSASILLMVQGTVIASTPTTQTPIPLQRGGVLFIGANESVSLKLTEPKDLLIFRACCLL
#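 assay system = human phosphomannose isomerase with PGI, G6PDH, diaphorase coupling enzymes | quantity = 15 ng/mL PMI | incubation = enzyme reaction with compound 20 min at room temperature | medium = HEPES pH 7.4 buffer with MgCl2 and Tween-20 | compound dosing = one concentration, 20 µM, in 1% DMSO | measured by = Diaphorase-driven resazurin-to-resorufin fluorescence, excitation 544, emission 590 nm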
# PMI activator: activators of human PMI, primary screen, biochemical, fluorescence intensity, near-Km mannose 6-phosphate. Mannose-6-phosphate isomerase (Homo sapiens), P34949. purified human PMI, coupled resazurin fluorescence, 20 min; active compounds read high; 1 = vehicle control, 0 substrate-free wells. activation factor at 20 µM. actives 0.005% (n = 190,000);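 active means activation factor of 2 or more at 20 µM, relative to plate controls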
# Starred values were filed as active, the others as inactive; . = not tested or not shown. Most compounds without a hit are left out; they make up all but 10% or so of the library.
SMILES,Diaphorase act,WT yeast gro inh,Lmaj promast,PMI act satM6P,PMI activator
CC(C)N1CCN(Cc2nc(-c3ccccc3)cs2)CC1CCO (stereo not drawn),0.7,1,3,0.9,0.8
CC1(C)CC(=O)C(=Cc2cn(CCC#N)nc2-c2ccc(Cl)cc2)C(=O)C1,0.9,11,0,1.1,0.9
O=C(Nc1ccc(Cc2ccncc2)cc1)C1CCC(N2C(=O)C3CCCCC3C2=O)CC1 (stereo not drawn),0.9,-6,6,0.9,0.9
CCCC(=O)Nc1cccc(S(=O)(=O)N(C)c2ccccc2)c1,0.9,-17,67*,1.1,1
CCN1C/C(=C/c2ccc(OC)c(O)c2)C(=O)/C(=C/c2ccc(OC)c(O)c2)C1,1,-17,100*,0.6,1
c1ccc(C2CCC(N3CCNCC3)CC2)cc1 (stereo not drawn),1,48,91*,1.2,1.1
CC(C)COCc1ccc(O)c2ncccc12,0.4,16,100*,0.9,0.7
O=[N+]([O-])c1ccc(N/N=C/c2sc(N3CCOCC3)nc2-c2ccccc2)c(S(=O)(=O)Nc2ccccc2Cl)c1,0.9,24,70*,1,1.1
Cn1c(NCCCO)nc2c(c1=O)C1(CCCCC1)Cc1ccccc1-2,0.7,60*,0,0.9,0.9
Cc1ccc(NC(=S)N(C)Cc2cn(C)c3ccccc23)cc1,0.8,34,63*,0.9,0.9
CN1CCCN(S(=O)(=O)c2ccc(Cl)c(Cl)c2)CC1,1,-7,82*,1,1.1
Cc1cc(C)cc(-c2nnc(SCc3ccc(C(=O)O)cc3)o2)c1,.,-1,4,.,.
O=S1(=O)C=C(Sc2nc3ccccc3s2)c2ccccc21,0.8,16,100*,1.2,1
Cc1cc(/C=C2/SC(=S)N(c3ccc([N+](=O)[O-])cc3)C2=O)c(C)n1-c1cccnc1,0.9,6,91*,1,0.9
Cc1c(C(=O)NCCSCc2ccc(Cl)cc2Cl)cccc1[N+](=O)[O-],0.9,69*,-4,0.9,0.9
COc1cccc(CNC(=O)CCC2CCCN(c3cc(C)nc(N4CCCC4)n3)C2)c1 (stereo not drawn),1.1,10,5,1.1,1
O=C(CCl)c1ccc2c(c1)CCN2C(=O)C1CCCCC1,0.8,11,100*,1,1
O=C(c1cc([N+](=O)[O-])ccc1N1CCOCC1)N1CCCC1,1,-7,-3,1.1,1
CC(C)NC(=O)NC(=O)COC(=O)C1(C)CC1(Cl)Cl (stereo not drawn),0.9,-16,-3,1,1
Cc1ccc(NC(=O)COC(=O)/C=C/c2c(C)nn(-c3ccc(F)cc3)c2Cl)cc1F,0.9,-2,-9,0.9,0.9
CCOc1cccc(NC(=O)c2cccc(F)c2)c1,1,-11,0,1,1
COc1ccc(NC(=O)CSc2nc3c(c(=O)n2-c2ccc(F)cc2)SCC3)cc1,0.8,4,9,1,0.9
CN1CCN(/C=N/C2=C(C#N)C(c3ccccc3)C3=C(CC(C)(C)CC3=O)O2)CC1 (stereo not drawn),1,8,75*,1,1
CC(OC(=O)COc1ccccc1[N+](=O)[O-])C(=O)Nc1ccc(N2CCOCC2)cc1 (stereo not drawn),0.9,-2,-2,0.9,1
CC1=NN(c2ccccc2)C(=O)/C1=C/C=C/C=C/N(C)C,0.8,47,-2,0.5,0.5
SMILES,Diaphorase act,WT yeast gro inh,Lmaj promast,PMI act satM6P,PMI activator
CC(=O)Nc1cccc(/C(C)=N/NC(=O)c2ccc(O)cc2)c1,0.9,-12,-5,1,1
Cc1ccc(CNC(=O)NC23CC4CC(CC(C4)C2)C3)cc1,0.9,7,1,1.1,1
N#CC1(Cc2ccc(Cl)cc2)c2ccccc2C=CN1C(=O)c1ccccc1 (stereo not drawn),1.1,0,40,1.1,1
COc1ccc(-c2nc(NC(=O)c3ccc(OCC(=O)N4CCOCC4)c(OC)c3)sc2C)cc1,0.9,-4,61*,1,0.8
Nc1ccc(S(=O)(=O)C(F)(F)F)cc1N,1,8,3,1,1.1
Cc1ccc2c(c1)c(N=O)c(O)n2Cc1ccc(Cl)cc1,0.7,74*,0,0.8,0.9
COc1ccc(-c2nsc3c(N4CCCCC4C)ncnc23)cc1 (stereo not drawn),0.9,75*,-1,0.8,0.8
CCCCCC(=O)Nc1nc(C)c(-c2csc(Nc3cc(Cl)ccc3OC)n2)s1,0.8,1,62*,0.8,0.6
CCNc1nnc(CCn2nc(C)c(Br)c2C)s1,0.9,-7,-3,1,0.9
COc1ccc2c(c1)c1nnc(SCC(=O)N3CCCCC3C)nc1n2C (stereo not drawn),0.8,17,85*,1,1
CCOC(=O)c1cc(=O)c2c([N+](=O)[O-])ccc(OC)c2o1,1,-17,-5,1,1
N=c1ncn(Cc2ccccc2)c2nc(SCCOc3ccccc3)[nH]c12,0.8,3,3,1.1,1
O=C(CSc1cccc[n+]1[O-])Nc1ccc([N+](=O)[O-])cc1Cl,1,-14,-4,1,1
Cc1nc2ccccn2c1C(=O)CSc1ccccc1,0.9,22,6,0.9,1
COc1ccccc1N=c1scc(-c2ccc3c(c2)NC(=O)CO3)n1CC1CCCO1 (stereo not drawn),0.8,4,6,1,0.8
COc1ccc2nc(NC(=O)CCN3C(=S)NC(C)(C)CC3C)sc2c1 (stereo not drawn),1,-6,3,1,1
CC1CCCN(c2nc(-c3cccnc3)nc3scc(-c4ccccc4)c23)C1 (stereo not drawn),0.9,61*,38,0.9,0.8
Nc1nc(-c2ccccn2)nc(N)c1Cc1ccc(Cl)cc1Cl,0.9,-5,101*,0.8,1
Cc1[nH]c2ccccc2c1/C=N/Nc1nc(Nc2ccc(F)cc2)nc(N2CCOCC2)n1,0.8,58,99*,0.9,0.8
CC(C)[C@H](NC(=O)c1ccccc1)C(=O)OCC(=O)NCCc1ccc(F)cc1,0.9,-25,1,0.9,0.8
CC/C(=N\NC(=O)c1ccc2c(c1)OCO2)C12CC3CC(CC(C3)C1)C2,0.9,13,99*,1.1,1.1

# Screens from PubChem BioAssay.
